Most compounds without a hit are left out; they make up all but 2.3% or so of the library.
TRPC6 inh: inhibitors of mouse TRPC6 channel | Q61143 | HEK293-TRPC6, membrane potential dye, ACh-evoked depolarization; stronger effect = lower value | B-score at 10 µM | 310,000 tested, 1.1% active | AID 2553;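 active means B-score under library mean minus 3 SD, initial fluorescence not abnormally high, positive integrated signal ratio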;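 further: B-score derived from integrated fluorescence ratio over the kinetic read; more negative B-score means stronger inhibition of depolarization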
Target sequence (Q61143 whole entry, looked up): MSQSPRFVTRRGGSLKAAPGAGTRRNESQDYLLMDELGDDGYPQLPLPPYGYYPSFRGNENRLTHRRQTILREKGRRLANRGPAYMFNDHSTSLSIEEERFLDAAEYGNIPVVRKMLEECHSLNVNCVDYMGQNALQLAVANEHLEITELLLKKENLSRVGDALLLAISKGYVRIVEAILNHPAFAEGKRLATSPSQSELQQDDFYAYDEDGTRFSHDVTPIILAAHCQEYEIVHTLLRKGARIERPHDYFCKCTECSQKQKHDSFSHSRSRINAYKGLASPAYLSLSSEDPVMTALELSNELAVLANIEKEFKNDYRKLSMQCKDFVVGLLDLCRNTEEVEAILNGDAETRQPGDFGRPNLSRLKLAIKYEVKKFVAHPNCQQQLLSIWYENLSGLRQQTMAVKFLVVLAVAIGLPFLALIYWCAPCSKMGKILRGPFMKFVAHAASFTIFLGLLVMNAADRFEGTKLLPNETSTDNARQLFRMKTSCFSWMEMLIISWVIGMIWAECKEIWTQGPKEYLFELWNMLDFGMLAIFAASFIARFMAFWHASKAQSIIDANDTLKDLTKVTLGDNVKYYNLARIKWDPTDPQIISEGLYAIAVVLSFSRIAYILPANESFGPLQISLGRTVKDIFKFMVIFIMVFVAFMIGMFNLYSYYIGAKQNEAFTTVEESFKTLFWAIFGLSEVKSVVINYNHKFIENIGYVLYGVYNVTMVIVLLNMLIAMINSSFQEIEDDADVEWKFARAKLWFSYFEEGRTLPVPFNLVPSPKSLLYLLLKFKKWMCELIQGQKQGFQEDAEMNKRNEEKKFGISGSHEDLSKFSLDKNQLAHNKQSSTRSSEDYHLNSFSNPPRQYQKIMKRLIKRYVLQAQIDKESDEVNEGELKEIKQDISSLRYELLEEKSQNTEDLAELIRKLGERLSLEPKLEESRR
TRPC4 act: TRPC4 (mouse) channel activation; Q9QUQ5; HEK293 TRPC4beta/mu-opioid, Fluo4 calcium fluorescence; stronger effect = higher value; B-score at 10 µM; 310,000 tested, 0.49% active;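 active means B-score above 5 SD of library B-scores, and initial fluorescence ratio not above library mean plus 5 SD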;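 further: positive B-score marks a calcium rise read as TRPC4 activation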
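System – HEK293 cells stably co-expressing mouse TRPC4beta and mu-opioid receptor · Signal – Fluo4 calcium-sensitive dye fluorescence, kinetic, 1 Hz baseline · Benchmarks – buffer (low) and maximal DAMGO (high) · Read-out – B score of integrated fluorescence ratio per well · Incubation – dye loading 45 min room temperature, 110 s kinetic read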
TRPC4 inh: inhibitors of mouse TRPC4 channel. AID 2247. 300,000 tested, 0.39% active. HEK293 TRPC4beta/mu-opioid, DAMGO-evoked Fluo4 calcium flux; stronger effect = lower value. Q9QUQ5. B-score at 10 µM;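 active means B-score over 3 SD under the library average, no early fluorescence shift, positive overall ratio signal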
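System: stable TRPC4beta/mu-opioid receptor HEK293 cells; Dosing: single-point compound dosing; Measured by: Fluo4 Ca2+ flux fluorescence; Read-out basis: per-well B score of integrated baseline-normalized Fluo4 ratio.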
TRPC4 PAM: allosterically enhances the mouse TRPC4 cation channel | Q9QUQ5 | 310,000 tested, 0.42% active | B-score at 10 µM | HEK293 TRPC4beta/mu-opioid, DAMGO EC20, Fluo-4 Ca2+ flux; stronger effect = higher value | AID 2227;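 active means B-score of calcium response area above 5 SD of library B-scores, with initial fluorescence ratio within 5 SD of library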;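 further: B-score of integrated fluorescence ratio over time as area under calcium response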
TRPC6 activator: activates the mouse TRPC6 cation channel. HEK293-TRPC6 membrane potential dye fluorescence; stronger effect = higher value. B-score at 10 µM. 310,000 tested, 0.13% active;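 active means B-score of the integrated fluorescence ratio above library mean plus 3 SD, and starting fluorescence ratio within library mean plus 5 SD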;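 further: higher score means more depolarization so channel activation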
TRPC4 spec 2: second check of whether TRPC6 inhibitors also affect mouse TRPC4; shares compounds with TRPC6 inh; HEK293 TRPC4/MOR, membrane potential dye fluorescence; channel activated by saturating DAMGO dose; inhibition, % at 10 µM; 920 tested, 42% active; AID 2776;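 active means compounds whose fluorescence signal differed from control wells by over 3 SD, either direction, in both duplicate plates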
TRPC4 spec: tests whether TRPC6 inhibitors also affect mouse TRPC4 | HEK293 TRPC4/mu-opioid, membrane potential fluorescence | activity change, negative = inhibition, % at 10 µM | 920 tested, 61% active | shares compounds with TRPC6 inh;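 active means rise or fall in signal beyond 3 SD of buffer-only wells in both replicate plates, either sign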;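 further: integrated kinetic ratio of fluorescence range over baseline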
HEK293 MPD ctr 2-1: parental HEK293 nonspecific activity of TRPC6 inhibitors, second screen; shares compounds with TRPC6 inh; parental HEK293 membrane potential dye fluorescence; maximal acetylcholine challenge after compound addition; signal change vs control, % at 10 µM; 920 tested, 31% active;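 active means membrane potential signal moving either way by over 3 SD of the maximum-effect control, in both duplicate plates, meaning non-specific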
HEK293 MPD ctr-1: counter-screen for TRPC6 inhibitors: effect in parental HEK293 cells; AID 2780; shares compounds with TRPC6 inh; membrane potential signal change, % at 10 µM; 920 tested, 60% active; parental HEK293 membrane potential dye fluorescence;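 active means membrane potential signal shifting up or down by more than 3 SD of buffer-only wells, on both duplicate plates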
HEK293 MPD ctr-2: checks TRPC6 modulator effects in parental HEK293 cells; shares compounds with TRPC6 inh; membrane potential dye fluorescence; membrane potential signal change, % at 10 µM; 2,400 tested, 51% active; AID 488924;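 active means membrane potential signal moves up or down beyond 5 SD from buffer-only wells, on both duplicate plates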
HEK293 MPD ctr 2-2: second check of TRPC6 modulator effects in parental HEK293 cells. shares compounds with TRPC6 inh. membrane potential dye fluorescence; after compound, maximal acetylcholine stimulation. inhibition, % at 10 µM. 2,400 tested, 14% active. AID 488926;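 active means membrane potential signal drops by more than 5 SD from the mean control signal, in both duplicate plates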;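 further: plate controls were acetylcholine ECmax control wells for no effect and buffer only wells for full effect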
TRPC4 ctr mod: tests whether TRPC6 modulators also affect mouse TRPC4 | shares compounds with TRPC6 inh | HEK293 TRPC4/mu-opioid, membrane potential fluorescence | percent change from control (negative = decrease, positive = increase), % at 10 µM | 2,400 tested, 69% active | AID 488927;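 active means membrane potential signal moved up or down beyond 5 SD of buffer control wells, in both duplicate plates, actives on both sides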;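 further: plate controls were assay buffer wells for no effect and DAMGO maximal-effect wells for full effect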
TRPC4 ctr inh 2: second selectivity test of TRPC6 modulators against mouse TRPC4. shares compounds with TRPC6 inh. inhibition, % at 10 µM. AID 488928. HEK293 TRPC4/mu-opioid, membrane potential dye fluorescence; stimulated with maximal-effect DAMGO. 2,400 tested, 55% active;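 active means drop in membrane potential signal beyond 5 SD of the control wells in both duplicate plates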;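 further: TRPC4 counter screen for TRPC6 hits run under conditions tuned for TRPC6 not TRPC4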
TRPC6 inh conf: confirmation of mouse TRPC6 inhibitors. shares compounds with TRPC6 inh. HEK293-TRPC6, membrane potential dye, ACh-evoked depolarization. inhibition, % at 10 µM. 3,300 tested, 43% active;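 active means fluorescence ratio falls more than 5 SD below the full-stimulation control mean, in both duplicate runs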;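 further: integrated fluorescence ratio of peak minus minimum over baseline after agonist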
TRPC6 act conf: mouse TRPC6 activator confirmation; activation, % at 10 µM; 2,800 tested, 11% active; HEK293-TRPC6 membrane potential dye fluorescence, FDSS; shares compounds with TRPC6 inh; AID 488961;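 active means ratio signal rise beyond 5 SD above unstimulated control wells' mean, seen in both duplicate runs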;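 further: plate controls were buffer EC0 wells for no effect and acetylcholine ECmax response for full effect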
* = called active by the depositor; i = inactive; nt = not tested or not shown.

SMILES | TRPC6 inh | TRPC4 act | TRPC4 inh | TRPC4 PAM | TRPC6 activator | HEK293 MPD ctr-2 | HEK293 MPD ctr 2-2 | TRPC4 ctr mod | TRPC4 ctr inh 2 | TRPC6 inh conf | TRPC6 act conf | others
O=C(NCc1ccc(F)cc1)c1cc(C(=O)C2CC2)c[nH]1 | i | i | i | i | i | nt | nt | nt | nt | nt | nt
CN1CCc2c(sc(NC(=O)c3ccc(S(=O)(=O)N4CCOCC4)cc3)c2C(N)=O)C1 | -7.6* | i | i | i | i | -258%* | i | -51%* | 35%* | i | i
N#Cc1cc2[nH]c3ccccc3c2[n+](-c2ccc([N+](=O)[O-])cc2)c1N | -9.9* | i | i | i | i | -322%* | 94%* | -18%* | 97%* | 75%* | i
Cc1[nH]n(-c2ccccc2)c(=O)c1N=Nc1ccc2c(c1)OCCO2 | i | i | i | i | i | nt | nt | nt | nt | nt | nt
Cc1ccc(-n2nc3c(c2NC(=O)c2c(-c4ccccc4Cl)noc2C)CS(=O)(=O)C3)c(C)c1 | -5.5* | i | i | i | i | 100%* | i | 24%* | i | i | nt
C=CCOc1ccc(CN(C)C(=O)CNC(=O)c2ccc(-c3ccccc3)cc2)cc1 | i | i | i | i | i | nt | nt | nt | nt | nt | nt
Cc1ccc(O)c(CNCCNCc2cc(C)ccc2O)c1 | -6.4* | i | i | i | i | 161%* | i | 16%* | 82%* | 44%* | nt
COc1ccc(C(=O)N/N=C/c2ccccn2)cc1OC | -7* | i | i | i | i | -296%* | i | -50%* | 40%* | 38%* | i
N#Cc1c2ccc(O)cc2n2ccccc12 | -6.8* | i | i | i | 16* | 436%* | 86%* | 55%* | i | 64%* | 126%*
O=C(c1ccc(C(=O)N2CCCc3ccccc32)s1)N1CCCc2ccccc21 | -6.6* | i | i | i | i | nt | nt | nt | nt | i | nt | TRPC4 spec 2=i;TRPC4 spec=3.9%*;HEK293 MPD ctr 2-1=i;HEK293 MPD ctr-1=3.6%*
CN1CCCN(S(=O)(=O)c2cccc(Cl)c2Cl)CC1 | i | i | i | i | i | nt | nt | nt | nt | nt | nt
O=S(=O)(NC1CCN(Cc2ccccc2)CC1)c1ccc2ccccc2c1 | i | i | i | i | i | nt | nt | nt | nt | nt | nt
C/C(CCc1oc2ccc(Cl)cc2c1-c1ccc(C)o1)=N\O | i | i | i | i | i | nt | nt | nt | nt | nt | nt
Cc1ccc(Cl)cc1NC(=O)C1CCCN1S(=O)(=O)c1ccc(-c2ccc(=O)[nH]n2)s1 (stereo not given) | i | i | i | i | i | nt | nt | nt | nt | nt | nt
Cc1c(Cl)cccc1-n1c(SCC(=O)N2CCC(C(=O)O)CC2)nc2ccccc2c1=O | i | i | i | i | i | nt | nt | nt | nt | nt | nt
N=c1c2c3c(sc2ncn1CCCO)CCCC3 | i | i | i | i | i | nt | nt | nt | nt | nt | nt
CNCCCOc1cccc(OC(C)C)c1 | i | i | i | i | i | nt | nt | nt | nt | nt | nt
CCN(CC#CCC(O)(c1ccccc1)C1CCCC1)C(C)C (stereo not given) | -5.6* | i | i | i | i | 188%* | i | 34%* | i | 56%* | nt
CCOc1c2ccoc2nc2c(OC)c(OC)ccc12 | -5.4* | i | i | i | i | i | i | i | i | i | nt
Cc1ccc(-c2nc(CN3CCN(C(=O)C4CCCO4)CC3)cs2)cc1 (stereo not given) | i | i | i | i | i | nt | nt | nt | nt | nt | nt
N=c1c(C(=O)NCc2ccco2)cc2c(=O)n3ccccc3nc2n1CCc1ccccc1 | -5.8* | i | i | i | i | -80%* | i | -30%* | 52%* | 46%* | i
Cc1cc(OCC(=O)NC2CCN(Cc3ccccc3)CC2)c2c(C)cc(=O)oc2c1 | -6.1* | i | i | i | i | -82%* | i | -26%* | i | i | i
CN(C)c1ccc2c3c(ccc(N(C)C)c13)C(=O)OC2 | -6* | i | i | i | i | -408%* | i | -68%* | 44%* | i | i
Cc1ccc(-c2nc(NCc3cccnc3)c3ccccc3n2)cc1 | i | i | i | i | i | nt | nt | nt | nt | nt | nt
O=C(Cn1ncc2c(=O)oc3ccccc3c21)NC1CC1 | i | i | i | i | i | nt | nt | nt | nt | nt | nt
Cc1ccc(S(=O)(=O)N2CCN(C(=O)c3cccs3)CC2)cc1C | i | i | i | i | 18* | i | i | 16%* | i | nt | 148%*
COc1ccc(N2CCc3c(C)nc4c(OC)cc(OC)cc4c32)cc1 | -5.7* | i | i | i | i | -173%* | 76%* | -24%* | 56%* | 55%* | i
Cc1cccc(CS(=O)(=O)Cc2ccc(C(=O)NCc3cccs3)o2)c1 | i | i | i | i | i | nt | nt | nt | nt | nt | nt
Cc1ccc(Cl)cc1NC(=O)CCC(=O)O | i | i | i | i | i | nt | nt | nt | nt | nt | nt

Screens deposited in PubChem BioAssay by Johns Hopkins Ion Channel Center.
